# Reference: ChEMBL document CHEMBL3425440, “ent-Kaurane Diterpenoids from Chinese Liverworts and Their Antitumor Activities through Michael Addition As Detected in Situ by a Fluorescence Probe” (J Med Chem, 2015)
# How the values were obtained:
# [1] = Cytotoxicity against human RWPE1 cells assessed as cell viability after 24 hrs by MTT assay; type: cell-based; details: RWPE-1, 24 h
# How it was run: (§1)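 Cells grown to about 50−70% confluence at 37 °C, 5% CO2, then exposed to compounds 24 h (DMSO vehicle control, cisplatin positive control). MTT (5 mg/mL stock) added for 4 h, formazan dissolved in DMSO, absorbance read at 570 nm. IC50 derived from percent viability; at least three independent experiments, mean ± SD.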
# [2] = Cytotoxicity against human HL60 cells assessed as cell viability after 24 hrs by MTT assay; type: functional, cell-based; details: HL-60, 24 h; how it was run: as §1
# [3] = Cytotoxicity against human SKOV3 cells assessed as cell viability after 24 hrs by MTT assay; type: functional, cell-based; details: SK-OV-3, 24 h; how it was run: as §1
# K562 = assay: Cytotoxicity against human K562 cells assessed as cell viability after 24 hrs by MTT assay; type: functional, cell-based; details: K562, 24 h; how it was run: as §1
# LoVo = assay: Cytotoxicity against human LoVo cells assessed as cell viability after 24 hrs by MTT assay; type: functional, cell-based; how it was run: as §1
# [4] = Cytotoxicity against human PC3 cells assessed as cell viability after 24 hrs by MTT assay; type: functional, cell-based; details: PC-3, 24 h; how it was run: as §1
# DU-145 = assay: Cytotoxicity against human DU145 cells assessed as cell viability after 24 hrs by MTT assay; type: functional, cell-based; details: DU-145, 24 h; how it was run: as §1
# [5] = Cytotoxicity against human T24 cells assessed as cell viability after 24 hrs by MTT assay; type: functional, cell-based; details: T-24, 24 h; how it was run: as §1
# NCI-H1299 = assay: Cytotoxicity against human NCI-H1299 cells assessed as cell viability after 24 hrs by MTT assay; type: functional, cell-based; details: NCI-H1299, 24 h; how it was run: as §1
# [6] = Cytotoxicity against human Saos2 cells assessed as cell viability after 24 hrs by MTT assay; type: functional, cell-based; details: SAOS-2, 24 h; how it was run: as §1
# [7] = Cytotoxicity against human A172 cells assessed as cell viability after 24 hrs by MTT assay; type: functional, cell-based; details: A 172, 24 h; how it was run: as §1
# [8] = Cytotoxicity against human SH-SY5Y cells assessed as cell viability after 24 hrs by MTT assay; type: functional, cell-based; how it was run: as §1
# MDA-MB-231 = assay: Cytotoxicity against human MDA-MB-231 cells assessed as cell viability after 24 hrs by MTT assay; type: functional, cell-based; details: MDA-MB-231, 24 h; how it was run: as §1
# LNCaP = assay: Cytotoxicity against human LNCAP cells assessed as cell viability after 24 hrs by MTT assay; type: functional, cell-based; how it was run: as §1
SMILES,IC50 [1] [µM],IC50 [2] [µM],IC50 [3] [µM],IC50 (K562) [µM],IC50 (LoVo) [µM],IC50 [4] [µM],IC50 (DU-145) [µM],IC50 [5] [µM],IC50 (NCI-H1299) [µM],IC50 [6] [µM],IC50 [7] [µM],IC50 [8] [µM],IC50 (MDA-MB-231) [µM],IC50 (LNCaP) [µM]
C[C@H]1C(=O)[C@@]23CC[C@@H]4[C@](C)(CO)CCC[C@@]4(C)C2=CC[C@]1(O)C3,> 50,> 50,> 50,> 50,> 50,> 50,> 50,> 50,> 50,> 50,> 50,> 50,> 50,> 50
C[C@@H]1C(=O)[C@H]2C[C@]1(O)CC1=C2[C@]2(C)CCC[C@](C)(C=O)[C@H]2CC1,> 50,> 50,> 50,> 50,> 50,> 50,> 50,> 50,> 50,> 50,> 50,> 50,> 50,> 50
C[C@H]1C(=O)[C@@]23CC[C@@H]4[C@@](C)(CO)CCC[C@@]4(C)C2=CC[C@]1(O)C3,> 50,> 50,> 50,> 50,> 50,> 50,> 50,> 50,> 50,> 50,> 50,> 50,> 50,> 50
C[C@H]1C(=O)[C@@]23CC[C@@H]4[C@@](C)(C=O)CCC[C@@]4(C)C2=CC[C@]1(O)C3,> 50,> 50,> 50,> 50,> 50,> 50,> 50,> 50,> 50,> 50,> 50,> 50,> 50,> 50
C=C1[C@@H]2CC[C@H]3[C@]4(C)CCC[C@@](C)(CO)[C@H]4CC[C@]3(C2)[C@@H]1O,> 50,> 50,> 50,> 50,> 50,> 50,> 50,> 50,> 50,> 50,> 50,> 50,> 50,> 50
C[C@H]1C(=O)[C@@]23CC[C@@H]4C(C)(C)[C@H](O)CC[C@@]4(C)[C@@H]2[C@@H](O)C[C@@H]1C3,> 50,> 50,> 50,> 50,> 50,> 50,> 50,> 50,> 50,> 50,> 50,> 50,> 50,> 50
C[C@H]1C(=O)[C@@]23C[C@H](O)[C@@H]4[C@@](C)(CO)CCC[C@@]4(C)C2=CC[C@]1(O)C3,> 50,> 50,> 50,> 50,> 50,> 50,> 50,> 50,> 50,> 50,> 50,> 50,> 50,> 50
C=C1[C@@H]2C[C@@H](O)[C@H]3[C@]4(C)CCCC(C)(C)[C@H]4CC[C@]3(C2)[C@@H]1O,> 50,> 50,> 50,> 50,> 50,> 50,> 50,> 50,> 50,> 50,> 50,> 50,> 50,> 50
C=C1[C@@H]2CC(=O)[C@H]3[C@]4(C)CCCC(C)(C)[C@H]4[C@@H](O)C[C@]3(C2)[C@@H]1O,> 50,> 50,> 50,> 50,> 50,> 50,> 50,> 50,> 50,> 50,> 50,> 50,> 50,> 50
C[C@@H]1C(=O)[C@@]23CC[C@@H]4C(C)(C)CCC[C@@]4(C)[C@@H]2[C@@H](O)C[C@@H]1C3,> 50,> 50,> 50,> 50,> 50,> 50,> 50,> 50,> 50,> 50,> 50,> 50,> 50,> 50
C=C1[C@@H](O)[C@@]23CC[C@@H]4C(C)(C)CCC[C@@]4(C)[C@@H]2CC[C@@H]1[C@H]3O,> 50,> 50,> 50,> 50,> 50,> 50,> 50,> 50,> 50,> 50,> 50,> 50,> 50,> 50
C[C@H]1C(=O)[C@@]23CC[C@@H]4C(C)(C)CCC[C@@]4(C)C2=CC[C@]1(O)C3,> 50,> 50,> 50,> 50,> 50,> 50,> 50,> 50,> 50,> 50,> 50,> 50,> 50,> 50
C=C1C(=O)[C@@]23CC[C@@H]4[C@@](C)(C=O)CCC[C@@]4(C)C2=CC[C@]1(O)C3,12.7,4.4,7.4,6.3,9.3,11.4,11.6,5.9,12.2,7.3,4.4,4.2,21.6,9.5
C[C@@H]1C(=O)[C@H]2C[C@]1(O)CC1=C2[C@]2(C)CCC[C@](C)(CO)[C@H]2CC1,> 50,> 50,> 50,> 50,> 50,> 50,> 50,> 50,> 50,> 50,> 50,> 50,> 50,> 50
C=C1C(=O)[C@@]23CC[C@@H]4[C@](C)(CO)CCC[C@@]4(C)C2=CC[C@]1(O)C3,13.2,6.7,11.3,10.4,18.4,6.6,8.3,13.2,19,15.8,13,4.9,15.5,12.8
C=C1[C@@H]2CC(=O)[C@H]3[C@]4(C)CCCC(C)(C)[C@H]4[C@@H](O)[C@@H](O)[C@]3(C2)[C@@H]1O,> 50,> 50,> 50,> 50,> 50,> 50,> 50,> 50,> 50,> 50,> 50,> 50,> 50,> 50
C=C1[C@@H]2CC[C@]3(O)[C@@](CC[C@@H]4C(C)(C)CCC[C@]43C)(C2)[C@@H]1O,> 50,> 50,> 50,> 50,> 50,> 50,> 50,> 50,> 50,> 50,> 50,> 50,> 50,> 50
C=C1[C@@H]2CC[C@H]3[C@]4(C)CCCC(C)(C)[C@H]4C[C@@H](O)[C@]3(C2)[C@H]1O,> 50,> 50,> 50,> 50,> 50,> 50,> 50,> 50,> 50,> 50,> 50,> 50,> 50,> 50
C=C1C(O)[C@@]23CC[C@H]4[C@@](C)(CCC[C@@]4(C)C(=O)O)[C@@H]2CC[C@]1(O)C3 (stereo partly specified),> 50,> 50,> 50,> 50,> 50,> 50,> 50,> 50,> 50,> 50,> 50,> 50,> 50,> 50
